Measurements pooled from the literature.
Protocols differ between the studies behind these lines.
Target: Casein kinase I isoform epsilon (CSNK1E, Homo sapiens, UniProt P49674)

| SMILES | read-out | mode | method | concentration | endpoint | result |
| --- | --- | --- | --- | --- | --- | --- |
| O=C(O)c1cc(-c2ccc(C3CCNCC3)cc2)c2ccc(-c3ccc(C(F)(F)F)cc3)cc2c1 | cell-free assay |  | competition with immobilised ligand | 1 µM | remaining binding | 100% |
| O=C1Nc2ccc(Cl)cc2C1=Cc1cc(Cl)c(O)c(Cl)c1 | enzyme activity |  |  | 0.5 µM | remaining activity | 66.6% |
| COc1cc2ncnc(Nc3ccc(Oc4ccccc4)c(C)c3C)c2cc1OC | enzyme activity | inhibitor |  | 1 µM | inhibition | 0% |
| COc1cc2ncnc(Nc3ccc(F)c(Cl)c3)c2cc1OCCCN1CCOCC1 | enzyme activity |  |  | 0.5 µM | remaining activity | 106% |
| CC(C)(O)[C@H]1CC[C@H](Nc2ccc3ncc(-c4cccc(C(F)(F)F)c4)n3n2)CC1 | enzyme activity | inhibitor |  | 1 µM | remaining activity | 78.5% |
| Nc1ncnc2occ(-c3ccc(NC(=O)Nc4cc(C(F)(F)F)ccc4F)cc3)c12 | enzyme activity | inhibitor |  | 20 µM | remaining activity | 0.65% |
| Nc1nc(Nc2ccc(S(N)(=O)=O)cc2)nn1C(=O)c1c(F)cccc1F | cell-free assay |  |  | 0.5 µM | remaining signal | 96.9% |
| CC(C)(C)c1nc(-c2cccc(NS(=O)(=O)c3c(F)cccc3F)c2F)c(-c2ccnc(N)n2)s1 | enzyme activity | inhibitor | radiometric | 1 µM | remaining activity | 89% |
| Cc1sc(C(=O)NC2COC2)cc1-n1cc(NC(=O)Nc2c(F)cccc2Cl)cn1 | enzyme activity | inhibitor |  | 10 µM | remaining activity | 97.9% |
| CC1=C(C#N)C(c2ccc3c(c2)c(NC(=O)c2ccccc2C)nn3C)C(C#N)=C(C)N1 | cell-free assay |  | competition with immobilised ligand | 1 µM | remaining binding | 100% |
| CS(=O)(=O)CCNCc1ccc(-c2ccc3ncnc(Nc4ccc(OCc5cccc(F)c5)c(Cl)c4)c3c2)o1 | enzyme activity |  |  | 0.5 µM | remaining activity | 99.4% |
| Cn1c2c(c3ccc(Cl)c(Cl)c31)C(C#N)C1(CCOCC1)NC2=O (stereo not shown) | thermal stability |  | DSF | 10 µM | ΔTm | 0.4 °C |
| CCN(CC)CCNC(=O)c1c(C)[nH]c(/C=C2\C(=O)Nc3ccc(Cl)cc32)c1C | enzyme activity | inhibitor |  | 0.5 µM | remaining activity | 46.7% |
| Cn1c2c(c3ccc(Cl)c(Cl)c31)C(C#N)C(C)(C)NC2=O (stereo not shown) | thermal stability |  | DSF | 10 µM | ΔTm | 1.3 °C |
| CCCCN(CCCC)C(=O)CN1C[C@H](c2cc(OC)c3c(c2)OCO3)[C@@H](C(=O)O)[C@@H]1CC(C)(C)CCC | cell-free assay |  | competition with immobilised ligand | 1 µM | remaining binding | 100% |
| Cn1c2c(c3ccccc31)C(C#N)C(C)(C)NC2=O (stereo not shown) | thermal stability |  | DSF | 10 µM | ΔTm | 0.8 °C |
| CN(C)C(=O)Cn1cc(-c2nc(C3(c4ccc(-c5cnc(N)nc5)cc4)CC3)no2)cn1 | cell-free assay |  | competition with immobilised ligand | 1 µM | remaining binding | 100% |
| O=C(Nc1cnn(-c2csc(C(=O)NC3COC3)c2)c1)Nc1ccccc1Cl | enzyme activity | inhibitor |  | 5 µM | remaining activity | 89.6% |
| O=C(NS(=O)(=O)c1ccc(NCC2CCOCC2)c([N+](=O)[O-])c1)c1ccc(N2CCN(Cc3ccc(C(F)(F)F)cc3-c3ccc(Cl)cc3)CC2)cc1Oc1cnc2[nH]ccc2c1 | cell-free assay |  | competition with immobilised ligand | 1 µM | remaining binding | 95% |
| Cc1ccc(NC(=O)c2ccc(CN3CCN(C)CC3)cc2)cc1Nc1nccc(-c2cccnc2)n1 | enzyme activity | inhibitor |  | 0.5 µM | activity vs control | 92.4% |
| CN(C)CC#Cc1ccc(OCCCc2sc(N3CCc4cccc(C(=O)Nc5nc6ccccc6s5)c4C3)nc2C(=O)O)c(F)c1 | cell-free assay |  | competition with immobilised ligand | 1 µM | remaining binding | 86% |
| CCCS(=O)(=O)Nc1ccc(F)c(C(=O)c2c[nH]c3ncc(-c4ccc(Cl)cc4)cc23)c1F | enzyme activity | inhibitor |  | 1 µM | inhibition | < 10% |
